This is a sample that favours compounds with a hit; in the whole collection about 2.6% have one here.
SR-BI HDL uptake: mouse SR-BI HDL lipid transfer inhibition. 0.96% of 320,000 active. inhibition, % at 12.5 µM. Q61009. ldlA[mSR-BI] CHO cells, DiI-HDL uptake fluorescence, 3 h;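 active means mean replicate inhibition of at least 70% and a set share of replicates each scoring 70 or more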;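 further: 0% = median of neutral control wells and 100% = median of positive control wells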
Ecoli rRNA inh: inhibits bacterial ribosomal RNA function over humanized ribosomes. E. coli WT GFP vs humanized-ribosome RFP mutants, fluorescence, 24 h; stronger effect = lower value; DMSO median 0, no signal -100. GFP signal change (wild-type ribosome), % (concentration not given with the values). 1.6% of 350,000 active;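 active means significant combined selectivity score with lowered wild-type GFP, culture density cut under 30%, mutant RFP and density less affected; inactive means any of these conditions unmet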
PvdQ inh: P. aeruginosa PvdQ acylase inhibition. purified PvdQ acylase, fluorescence plate reader. inhibition, % at 10 µM. 0.063% of 340,000 active. AID 488965; in the data active means inhibition above about 30%, passing the limit was not always enough;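 further: 0% = vehicle neutral wells and 100% = reference inhibitor wells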
XiGFP reactiv: activators of X-chromosome reactivation in mouse fibroblasts; XiGFP mouse fibroblasts, % GFP-positive cells imaging, 3 d; cells co-treated with 5-aza-dC sensitizer; scaled so ellipticine positive control = 100%; activation, % at 7.58 µM; 0.055% of 360,000 active; AID 743238;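 active means mean normalized replicate activation at least 10% and every replicate at or above 10%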;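 further: 0% = median of on-plate neutral control wells and 100% = ellipticine 6 µM median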
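material = 68-5-11 XiGFP fibroblast line | medium = DMEM plus 5-aza-dC sensitizer | schedule = 3 days compound exposure | benchmarks = positive control ellipticine, 6 µM final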
SR-BI uptake up: enhances SR-BI lipid uptake from DiI-HDL | CHO ldlA[mSR-BI] cells, DiI-HDL uptake fluorescence, 3 h; 100 = double the neutral-control signal | activation, % at 12.5 µM | 0.096% of 320,000 active;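 active means mean replicate activation of at least 60% and every replicate at or above 60%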;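 further: 0% = median plate neutral-control signal and 100% = twice that signal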
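Assay system: LDL receptor-deficient CHO ldlA cells overexpressing murine SR-BI / Medium: BSA-supplemented, HEPES-buffered Ham's F12, pH 7.4 / Probe or stimulus: DiI-labelled HDL at 10 µg/mL final / Timing: compound with DiI-HDL co-incubation, 3 h at 37 °C / Technique: bottom-read cell fluorescence after medium removal, ex 550/em 595 nm / Measure: HDL uptake via cellular fluorescence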
dFosB act: enhances mouse delta FosB homodimer DNA binding. P13346. purified delta FosB, TAMRA-CDK5 oligo fluorescence polarization; percent of positive-control signal above neutral wells. activation, % at 25 µM. 0.99% of 340,000 active. AID 493131;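 active means mean activation above about 17%, with every replicate also reaching it, limit read from the data, passing the limit was not always enough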
Target sequence (P13346 whole entry, looked up): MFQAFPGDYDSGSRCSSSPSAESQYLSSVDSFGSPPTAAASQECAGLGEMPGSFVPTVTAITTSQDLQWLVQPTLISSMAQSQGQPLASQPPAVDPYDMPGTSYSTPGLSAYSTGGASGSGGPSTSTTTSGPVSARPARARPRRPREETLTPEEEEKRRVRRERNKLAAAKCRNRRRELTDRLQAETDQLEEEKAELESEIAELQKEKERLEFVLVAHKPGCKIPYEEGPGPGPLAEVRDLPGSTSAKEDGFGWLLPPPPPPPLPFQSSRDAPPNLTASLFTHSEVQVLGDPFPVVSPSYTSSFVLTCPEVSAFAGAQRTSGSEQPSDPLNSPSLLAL
* marks the source's active call; other numbers are inactive results; u = inconclusive; x = no result given.

SMILES	SR-BI HDL uptake	Ecoli rRNA inh	PvdQ inh	XiGFP reactiv	SR-BI uptake up	dFosB act
O=C(Oc1cccc(Cl)c1)N1CCOCC1	-18.9	-2.7	6.7	0.3	18.9	1.2
O=C(Nc1cccc([N+](=O)[O-])c1)c1cc2ccccc2cc1O	128.6*	-49.4	3.0	0.0	-128.5	-13.6
COC(=O)c1ccc(NC(=O)c2cccc(N3C(=O)C4C5C=CC(C6CC56)C4C3=O)c2)cc1 (configuration not stated)	24.3	-1.5	-11.1	-0.1	x	27.5*
Cc1nc2ccccc2c2c1CC(C(C)(Cl)Br)O2 (configuration not stated)	x	-29.9*	5.1	0.1	x	0.4
Cc1c(NC(=O)/C(C#N)=C/c2ccc(-c3cccc(Cl)c3)o2)c(=O)n(-c2ccccc2)n1C	61.6	x	9.8	0.4	-61.6	-3.8
COc1ccc(CC(=O)Nc2ccc(-c3cn4ccc(C)cc4n3)cc2)cc1	82.7*	x	3.3	x	-82.7	-5.7
COc1ccc(S(=O)(=O)Cc2ccc(C(=O)N3CCN(c4cc(Cl)ccc4C)CC3)o2)cc1	2.9	-17.4*	-11.0	-0.1	-2.9	-9.1
COc1ccccc1Cc1c(-c2ccc(F)cc2)nc2c(C)cc(Br)cn12	x	-32.5*	x	0.1	x	x
C(=C\c1ccccc1)/CNCC1CCCO1 (configuration not stated)	x	-0.2	-11.7	-0.1	x	-6.0
COc1cccc(NC(=O)Nc2ccc3c(c2)C(=O)N(C)C[C@H](OC)[C@H](C)CN(CC2CC2)[C@@H](C)CO3)c1	x	-3.2	x	-0.2	x	x
COC(=O)c1ccc(/C=C(\C#N)c2ccccn2)cc1	-9.4	-26.2	70.6*	-0.2	9.4	-8.1
COc1ccc(CCNC(=O)c2nc(-c3cccs3)no2)cc1OC	-17.8	-22.3*	-16.1	0.1	17.8	-3.9
CN(Cc1c(F)cccc1Cl)C(=O)c1ccc(NS(=O)(=O)c2ccc3[nH]c(=O)[nH]c3c2)cc1	-13.0	-22.5*	8.7	0.0	13.0	-10.2
CCCC#Cc1ccc2c(c1)O[C@H](CN(C)C(=O)C1CC1)[C@H](C)CN([C@@H](C)CO)S2(=O)=O	x	-3.8	x	-0.5	x	x
C/C(=N\Nc1ccc([N+](=O)[O-])cc1)c1ccc(O)cc1	74.0*	-58.9	-0.9	0.0	-74.0	-5.3
CN(C)S(=O)(=O)c1ccc(N2CCCC2)c(C(=O)NNC(=O)COc2cccc(F)c2)c1	-8.8	-5.7	0.1	0.0	8.8	-8.0
COc1cc(CC(=O)Nc2ccccc2N2CCOCC2)cc(OC)c1OC	-9.0	x	-15.1	0.0	9.0	-4.1
C[C@@H]1CN([C@@H](C)CO)S(=O)(=O)c2ccc(/C=C/c3ccccc3)cc2O[C@@H]1CN(C)C(=O)c1cccnc1	x	0.0	x	-0.5	x	x
Cc1cc(SCC(=O)c2ccccc2)n2ncc(-c3ccccc3)c2n1	54.5	-51.2*	-2.9	0.3	-54.5	-1.4
COc1cc(-c2cc(C(=O)Nc3ccc(C)c(S(=O)(=O)N4CCOCC4)c3)c3ccccc3n2)cc(OC)c1OC	37.4	3.8	-11.3	0.2	-37.4	33.4*
CCOc1ccccc1C(=O)Nc1cc(OC)ccc1OC	78.8*	x	-16.0	x	-78.8	-0.7
O=C(Oc1ccc(-c2ccccc2)cc1)c1ccco1	-2.3	11.9	-8.6	0.1	2.3	u
Cc1c(C(=O)Cc2ccccc2)n(C)c2ccccc12	27.4	-26.2*	-2.7	-0.1	-27.4	-0.1
Nc1ccc2c(=O)[nH][nH]c(=O)c2c1	-21.5	9.1	-12.5	0.1	21.5	1.3
C[C@H](CO)N1C[C@H](C)[C@@H](CN(C)Cc2ccccc2)Oc2c(NC(=O)Cc3ccccc3)cccc2C1=O	35.2	-42.4	-8.4	0.1	-35.2	-8.1
CN1C(=O)[C@H]2[C@@H](c3ccc(C(F)(F)F)cc3)N[C@]3(CCCN(Cc4ccco4)C3=O)[C@H]2C1=O	x	3.5	x	x	x	x
COc1ccc(-c2cc3cc(OC)c(OC)cc3cn2)cc1	79.1*	-1.7	-1.9	0.0	-79.1	1.5
CCOC(=O)CN(C(=O)CSc1nnc(COc2ccc(OC)cc2)n1CC)c1ccccc1	x	-27.0*	1.2	0.1	x	-12.4
